Calls of active or inactive are those of the source. The rule behind the calls is not given here.
How the values were obtained:
D-amino-acid oxidase [1] = molecular target: T1, D-amino-acid oxidase (Homo sapiens, UniProt P14920); assay: Inhibition of recombinant human DAAO expressed in HEK cells using D-serine as substrate assessed as formation of alpha-keto acid, ammonia, […] after 20 mins by horseradish peroxidase/o-phenylenediamine-based assay; set-up: species or system HEK293
In short: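 Human DAAO from HEK cells: lysate in 50 mM Tris pH 8.5 with 100 µM FAD, sonicated, then ion-exchange purified with a 0–0.5 M NaCl gradient. […] Enzyme set to give 2.0 mOD/min uninhibited. Rate read as absorbance change at 411 nm. Mean ± SD of ≥4 experiments in most cases.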

MAO-B = molecular target: T2, MAO-B (Homo sapiens, UniProt P27338); assay: Inhibition of MAO-B (unknown origin) at 10 uM relative to control
T2 sequence (P27338 whole entry): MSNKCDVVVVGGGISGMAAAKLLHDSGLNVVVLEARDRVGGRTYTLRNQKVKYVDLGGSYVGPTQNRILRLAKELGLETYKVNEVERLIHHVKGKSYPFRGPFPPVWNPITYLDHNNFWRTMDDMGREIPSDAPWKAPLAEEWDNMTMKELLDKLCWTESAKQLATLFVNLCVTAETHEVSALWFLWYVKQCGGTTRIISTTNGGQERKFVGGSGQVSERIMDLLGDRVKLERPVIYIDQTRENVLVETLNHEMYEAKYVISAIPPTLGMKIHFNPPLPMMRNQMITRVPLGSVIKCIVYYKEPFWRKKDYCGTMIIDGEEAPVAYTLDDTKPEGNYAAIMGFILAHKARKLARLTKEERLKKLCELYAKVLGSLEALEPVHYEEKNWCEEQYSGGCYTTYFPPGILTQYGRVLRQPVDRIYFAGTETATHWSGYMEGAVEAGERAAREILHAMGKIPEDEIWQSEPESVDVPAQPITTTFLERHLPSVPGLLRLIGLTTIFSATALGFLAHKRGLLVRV

[2] = molecular target: T3, Glycine receptor subunit alpha-1 (Homo sapiens) (UniProt P23415); assay: Inhibition of strychnine-sensitive glycine receptor (unknown origin) at 10 uM relative to control
T3 sequence (whole entry): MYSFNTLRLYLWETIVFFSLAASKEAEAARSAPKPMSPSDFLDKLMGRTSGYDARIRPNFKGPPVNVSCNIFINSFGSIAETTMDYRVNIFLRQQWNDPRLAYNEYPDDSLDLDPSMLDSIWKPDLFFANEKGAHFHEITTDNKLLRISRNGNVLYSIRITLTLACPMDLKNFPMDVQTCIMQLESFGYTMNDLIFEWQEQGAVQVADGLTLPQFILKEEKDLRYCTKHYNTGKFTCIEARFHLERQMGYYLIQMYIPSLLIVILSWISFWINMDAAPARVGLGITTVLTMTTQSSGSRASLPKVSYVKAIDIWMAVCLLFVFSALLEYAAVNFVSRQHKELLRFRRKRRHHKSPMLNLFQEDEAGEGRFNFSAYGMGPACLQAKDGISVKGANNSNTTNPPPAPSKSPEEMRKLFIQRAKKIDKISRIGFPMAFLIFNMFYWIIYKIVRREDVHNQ

Mus musculus [3] = assay: Decrease in plasma clearance of D-serine in CD1 mouse assessed as D-serine AUC (0 to 6 hrs) at 30 mg/kg, po (R[…]microg.hr/ml); format: functional
[4] = molecular target: T4, Glutamate NMDA receptor; GRIN1/GRIN2A (Homo sapiens) (UniProt Q05586+Q12879); assay: Inhibition of NMDA receptor agonist binding site (unknown origin) at 10 uM relative to control; format: protein-complex assay
Mus musculus [5] = assay: Ratio of drug level in brain to plasma in CD1 mouse at 30 mg/kg, po; format: ADME, organism-based
[6] = molecular target: T4, Glutamate NMDA receptor; GRIN1/GRIN2A (Homo sapiens); assay: Inhibition of NMDA receptor MK801 binding site (unknown origin) at 10 uM relative to control; format: protein-complex assay
[7] = Metabolic stability in mouse liver microsomes assessed as compound remaining at 5 uM after 60 mins by LC/MS/MS analysis in presence of UDPGA; format: ADME; conditions: 1 h
In short: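 Glucuronidation in mouse liver microsomes (0.5 mg/mL): 50 mM Tris-HCl pH 7.5, 8 mM MgCl2, 25 µg/mL alamethicin, pre-incubated at 37 °C. Started with 2 mM UDPGA (final), in duplicate, for 60 min. Quenched with cold acetonitrile plus internal standard; LC/MS/MS read-out, with cofactor-free controls.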

MAO-A = molecular target: T5, MAO-A (Homo sapiens, UniProt P21397); assay: Inhibition of MAO-A (unknown origin) at 10 uM relative to control
T5 sequence (P21397 whole entry): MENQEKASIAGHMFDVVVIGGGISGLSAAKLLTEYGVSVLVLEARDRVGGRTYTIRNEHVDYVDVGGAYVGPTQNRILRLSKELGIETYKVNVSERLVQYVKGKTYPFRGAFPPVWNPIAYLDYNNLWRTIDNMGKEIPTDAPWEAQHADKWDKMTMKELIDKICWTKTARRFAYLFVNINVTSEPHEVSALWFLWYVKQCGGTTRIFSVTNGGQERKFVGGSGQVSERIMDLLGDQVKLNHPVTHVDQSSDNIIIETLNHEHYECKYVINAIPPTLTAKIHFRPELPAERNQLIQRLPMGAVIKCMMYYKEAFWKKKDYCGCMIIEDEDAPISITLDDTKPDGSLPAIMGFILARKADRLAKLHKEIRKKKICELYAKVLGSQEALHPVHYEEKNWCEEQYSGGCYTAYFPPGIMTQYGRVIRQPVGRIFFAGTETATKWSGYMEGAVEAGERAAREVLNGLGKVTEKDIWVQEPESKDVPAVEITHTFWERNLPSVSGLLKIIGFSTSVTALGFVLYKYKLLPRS

[8] = AUClast in CD1 mouse at 30 mg/kg, po; format: ADME, organism-based; set-up: dose 30 mg/kg, route oral, time 0 - last; conditions: in vivo
In short: (§1)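 Male CD1 mice, n = 3 per time point, dosed iv or po. About 1 mL blood taken by cardiac puncture into heparinized tubes, kept on wet ice, centrifuged 10 min at 800 g, 4 °C. Plasma stored at −80 °C; drug levels measured by HPLC–QTOF-MS.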

[9] = Volume of distribution in CD1 mouse at 30 mg/kg, iv; format: ADME, organism-based; conditions: in vivo; in short: as §1
Salmonella typhimurium [10] = assay: Mutagenicity in Salmonella typhimurium TA100 by Ames test in absence of S9 mixture; format: toxicity, organism-based; conditions: salmonella enterica subsp. enterica serovar typhimurium
Mus musculus [11] = assay: Oral bioavailability in CD1 mouse at 30 mg/kg; format: ADME, organism-based; conditions: in vivo; in short: as §1
[12] = Clearance in CD1 mouse at 30 mg/kg, iv; format: ADME, organism-based; conditions: in vivo; in short: as §1
[13] = AUClast in CD1 mouse at 30 mg/kg, iv; format: ADME, organism-based; set-up: dose 30 mg/kg, route intravenous, time 0 - last; conditions: in vivo; in short: as §1
D-amino-acid oxidase [14] = molecular target: T1, D-amino-acid oxidase; assay: Competitive inhibition of recombinant human DAAO expressed in HEK cells by double reciprocal plot analysis in presence of D-serine; set-up: species or system HEK293
In short: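 hDAAO was purified from HEK cell lysate by ion-exchange FPLC. […] Activity was read as the rate of absorbance change at 411 nm. The mode of inhibition and Ki came from a double reciprocal plot.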

[15] = Cmax in CD1 mouse at 30 mg/kg, po; format: ADME, organism-based; set-up: dose 30 mg/kg, route oral; conditions: in vivo; in short: as §1
[16] = Metabolic stability in mouse liver microsomes assessed as compound remaining at 5 uM after 60 mins by LC/MS/MS analysis in presence of NADPH; format: ADME; conditions: 1 h
In short: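 Mouse liver microsomes (0.5 mg/mL) with 5 µM test compound in 100 mM potassium phosphate pH 7.4 plus NADPH regenerating system (1.3 mM NADPH). Reaction started with microsomes, run in duplicate for 60 min, quenched with cold acetonitrile containing internal standard. Parent quantified by LC/MS/MS; cofactor-free controls included.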

Mus musculus [17] = assay: Increase in plasma Cmax of D-serine in CD1 mouse at 30 mg/kg, po; format: ADME, organism-based; conditions: in vivo
[18] = Tmax in CD1 mouse at 30 mg/kg, po; format: ADME, organism-based; conditions: in vivo; in short: as §1
[19] = molecular target: T4, Glutamate NMDA receptor; GRIN1/GRIN2A (Homo sapiens); assay: Inhibition of NMDA receptor glycine binding site (unknown origin) at 10 uM relative to control; format: protein-complex assay
Salmonella typhimurium [20] = assay: Mutagenicity in Salmonella typhimurium TA100 by Ames test in presence of S9 mixture; format: toxicity, organism-based; conditions: salmonella enterica subsp. enterica serovar typhimurium
[21] = molecular target: Voltage-gated inwardly rectifying potassium channel KCNH2 (Homo sapiens, UniProt Q12809); assay: Inhibition of human ERG up to 25 uM
[22] = Terminal half life in CD1 mouse at 30 mg/kg, iv; format: ADME, organism-based; conditions: in vivo, read-out: beta t1/2 (converted); in short: as §1
D-amino-acid oxidase [23] = molecular target: T1, D-amino-acid oxidase; assay: Inhibition of recombinant human DAAO expressed in HEK cells in presence of 10 to 100 uM of FAD; format: cell-based; conditions: HEK293
In short: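 Reactions ran in 50 mM Tris pH 8.5 with 2% DMSO final, for 20 min at room temperature. Absorbance rate was read at 411 nm. IC50 was determined with FAD raised from 10 to 100 µM.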

[24] = molecular target: T4, Glutamate NMDA receptor; GRIN1/GRIN2A (Homo sapiens); assay: Inhibition of NMDA receptor phencyclidine binding site (unknown origin) at 10 uM relative to control; format: protein-complex assay
Mus musculus [25] = assay: Dose normalized AUClast in CD1 mouse at 10 mg/kg, iv; format: ADME, organism-based; conditions: in vivo; in short: as §1
[26] = Terminal half life in CD1 mouse at 10 mg/kg, iv; format: ADME, organism-based; conditions: in vivo, read-out: beta t1/2 (converted); in short: as §1
[27] = Volume of distribution in CD1 mouse at 10 mg/kg, iv; format: ADME, organism-based; conditions: in vivo; in short: as §1

Sequence of Voltage-gated inwardly rectifying potassium channel KCNH2 (Q12809 whole entry): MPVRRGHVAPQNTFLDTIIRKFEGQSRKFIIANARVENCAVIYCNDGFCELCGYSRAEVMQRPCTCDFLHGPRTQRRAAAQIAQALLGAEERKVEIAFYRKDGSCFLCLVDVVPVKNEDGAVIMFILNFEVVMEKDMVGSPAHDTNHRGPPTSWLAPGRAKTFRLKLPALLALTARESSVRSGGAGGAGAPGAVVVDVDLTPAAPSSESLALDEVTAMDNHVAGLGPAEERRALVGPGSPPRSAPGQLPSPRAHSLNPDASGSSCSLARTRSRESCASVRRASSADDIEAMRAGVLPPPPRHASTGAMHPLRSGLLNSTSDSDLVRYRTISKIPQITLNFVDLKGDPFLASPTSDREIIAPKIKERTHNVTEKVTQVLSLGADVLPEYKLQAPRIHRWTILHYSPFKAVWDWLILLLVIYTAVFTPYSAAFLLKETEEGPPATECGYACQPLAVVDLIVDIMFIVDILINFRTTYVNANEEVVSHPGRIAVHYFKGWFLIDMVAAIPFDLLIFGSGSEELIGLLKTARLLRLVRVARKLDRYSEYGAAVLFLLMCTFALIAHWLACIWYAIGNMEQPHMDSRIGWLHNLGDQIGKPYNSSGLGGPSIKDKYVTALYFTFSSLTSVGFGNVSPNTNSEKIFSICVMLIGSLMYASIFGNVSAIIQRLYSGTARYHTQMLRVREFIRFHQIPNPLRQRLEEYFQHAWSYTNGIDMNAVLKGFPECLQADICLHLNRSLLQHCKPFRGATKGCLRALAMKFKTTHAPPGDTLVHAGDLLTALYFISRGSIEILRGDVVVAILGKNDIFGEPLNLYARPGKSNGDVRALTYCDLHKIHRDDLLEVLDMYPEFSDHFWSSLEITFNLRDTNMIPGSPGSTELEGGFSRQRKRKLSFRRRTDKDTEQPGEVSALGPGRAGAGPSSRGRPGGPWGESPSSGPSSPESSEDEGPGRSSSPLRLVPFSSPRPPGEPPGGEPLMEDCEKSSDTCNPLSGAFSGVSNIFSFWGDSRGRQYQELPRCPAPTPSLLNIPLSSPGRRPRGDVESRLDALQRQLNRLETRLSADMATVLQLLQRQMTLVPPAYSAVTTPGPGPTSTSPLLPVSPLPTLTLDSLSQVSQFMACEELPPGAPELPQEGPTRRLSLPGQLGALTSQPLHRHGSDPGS

O=c1[nH]c(=O)n(CCc2ccccn2)nc1O
IC50 (D-amino-acid oxidase [1]): 760 nM

O=c1[nH]c(=O)n(Cc2cccc3ccccc23)nc1O
inhibition at 10 µM (MAO-B): ≤ 5% | inhibition [2]: < 5% | Activity (Mus musculus [3]): 96.9 µg·h/mL | inhibition [4]: < 5% | BPR (Mus musculus [5]): 0.01 | inhibition [6]: < 5% | Stability [7]: >= 99% | inhibition at 10 µM (MAO-A): ≤ 5% | AUC(0-t) [8]: 12900 ng·h/mL | Vd [9]: 0.8 L/kg | Activity (Salmonella typhimurium [10]): Non-toxic | F (Mus musculus [11]): 79% | clearance [12]: 10.2 mL/min/kg | AUC(0-t) [13]: 16300 ng·h/mL | Ki (D-amino-acid oxidase [14]): 60 nM | Cmax [15]: 13800 ng/mL | Stability [16]: >= 99% | Activity (Mus musculus [17]): Not Active | Tmax [18]: 4.8 min | inhibition [19]: 22% | Activity (Salmonella typhimurium [20]): Non-toxic | inhibition (INH) [21]: Not Active | half-life [22]: 54 min | inhibition (D-amino-acid oxidase [23]): Active | inhibition [24]: < 5%

Cn1nc(O)c(=O)[nH]c1=O
IC50 (D-amino-acid oxidase [1]): 2800 nM

O=c1[nH]c(=O)n(CCc2ccccc2O)nc1O
IC50 (D-amino-acid oxidase [1]): 90 nM

O=c1[nH]c(=O)n(CCc2cccc(O)c2)nc1O
IC50 (D-amino-acid oxidase [1]): 160 nM

O=c1[nH]c(=O)n(CCc2cccc(C(F)(F)F)c2)nc1O
IC50 (D-amino-acid oxidase [1]): 100 nM

O=C(Cn1nc(O)c(=O)[nH]c1=O)c1ccccc1
IC50 (D-amino-acid oxidase [1]): 850 nM

O=c1[nH]c(=O)n(CCn2cccn2)nc1O
IC50 (D-amino-acid oxidase [1]): 330 nM

O=c1[nH]c(=O)n(CCc2ccc(Oc3ccccc3)cc2)nc1O
IC50 (D-amino-acid oxidase [1]): 80 nM

CC(C)CCn1nc(O)c(=O)[nH]c1=O
IC50 (D-amino-acid oxidase [1]): 260 nM

O=c1[nH]c(=O)n(CCc2ccc(O)cc2)nc1O
IC50 (D-amino-acid oxidase [1]): 110 nM

Cc1ccccc1CCn1nc(O)c(=O)[nH]c1=O
IC50 (D-amino-acid oxidase [1]): 80 nM

O=c1[nH]c(=O)n(-c2ccccc2)nc1O
IC50 (D-amino-acid oxidase [1]): > 100000 nM

COc1ccc(CCn2nc(O)c(=O)[nH]c2=O)cc1
IC50 (D-amino-acid oxidase [1]): 120 nM

COc1cccc(CCn2nc(O)c(=O)[nH]c2=O)c1
IC50 (D-amino-acid oxidase [1]): 120 nM

O=c1[nH]c(=O)n(CCc2ccc(Cl)cc2)nc1O
IC50 (D-amino-acid oxidase [1]): 40 nM

O=c1[nH]c(=O)n(CCc2ccccc2)nc1O
Stability [7]: >= 99% | Stability [16]: >= 99% | IC50 (D-amino-acid oxidase [1]): 70 nM

O=c1[nH]nc(CCc2cc(F)cc(F)c2)cc1O
AUC(0-t) [8]: 3900 ng·h/mL | Cmax [15]: 6600 ng/mL | Stability [16]: 92% | AUClast/dose (Mus musculus [25]): 12.7 µg·h/mL | Tmax [18]: 15 min | half-life [26]: 12 min | Vd [27]: 0.5 L/kg

Source: ChEMBL document CHEMBL3612020
